Holding throughout (assay type): nucleic-acid assay
In test [1] the test system is Nucleic Acid. The test is described as follows: Binding affinity to human telomeric DNA G-quadruplex assessed as change in melting temperature at 0.5 uM by fluorescein-rhodamine based FRET assay. The gist of the method: (§1)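 Human telomeric-repeat G-quadruplex oligo carrying a 5'/3' fluorescein–rhodamine FRET pair. Compound at 0.5 µM with the oligo at half that concentration, in 10 mM cacodylate, 100 mM NaCl, pH 7.4. Heated from 20 to 80 °C at 1 °C/min with a 2 min equilibration at each step. Emission read at 518 nm; Tm taken from the melting curve, ΔTm against no compound.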

For test [2], the system named is Nucleic Acid. Briefly: Binding affinity to human telomeric DNA G-quadruplex assessed as melting temperature at 0.5 uM by fluorescein-rhodamine based FRET assay. The gist of the method:
as §1

The subject of test [3] is Nucleic Acid. Briefly: Selectivity for synthetic oligo 22G DNA G-quadruplex over synthetic oligo 17bp DNA duplex. The essentials:
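Ratio of the thiazole-orange displacement binding constant for the 22G quadruplex to that for the 17 bp duplex. Both constants come from titrating compound into 0.25 µM oligo with dye in 10 mM cacodylate, pH 7.4, 100 mM KCl, taking the 50% loss of peak area as IC50, and applying a competitive binding model.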

The subject of test [4] is Nucleic Acid. Briefly: Displacement of thiazole orange from synthetic oligo 22G DNA G-quadruplex by fluorescence displacement assay. The essentials: (§2)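 Compound titrated into 0.25 µM oligonucleotide (22G quadruplex or 17 bp duplex) with thiazole orange in 10 mM cacodylate, pH 7.4, plus 100 mM KCl. Full fluorescence spectrum recorded after each addition and peak area plotted against compound concentration. Concentration cutting the area by 50% taken as IC50; binding constant calculated from a simple competitive binding model.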

The subject of test [5] is Nucleic Acid. The test is described as follows: Displacement of thiazole orange from synthetic oligo 17bp DNA duplex by fluorescence displacement assay. The essentials: as §2
Test [6] concerns Nucleic Acid. Briefly: Binding affinity to human telomeric DNA assessed as equilibrium binding constant by SPR. The essentials: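 SPR steady-state analysis against human telomeric quadruplex and duplex DNA, with multiple injections over a range of drug concentrations. Binding constants derived from the relative instrument response.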
On the technique in general: SPR reads the build-up and loss of mass on a sensor chip optically.

The subject of test [7] is Nucleic Acid. The test is described as follows: Binding affinity to DNA G-quadruplex.

Structures are written as SMILES.

Broadly, the ΔTm is the change in melting temperature against a reference sample. In the case of `O=C(NCCN1CCNCC1)c1cc(=O)c2ccc3ccccc3c2[nH]1`, the shift in melting temperature (ΔTm) with Nucleic Acid [1] came out at 1.27 °C. For the same molecule, the Tm with Nucleic Acid [2] stood at 52.5 °C. In addition, the Ratio with Nucleic Acid [3] came out at 0.21. The results for the K with Nucleic Acid [4] and in the test with Nucleic Acid [5] were 0.53 ×10⁵ /M and 2.5 ×10⁵ /M, respectively.

Regarding `O=C(NCCN1CCCCC1)c1c[nH]c2c(ccc3ccccc32)c1=O`, the ΔTm in the test with Nucleic Acid [1] came to 5.17 °C. The Tm in the test on Nucleic Acid [2] is 56.4 °C. The Ratio in the test with Nucleic Acid [3] was determined as 10.4. Also, the K was 2.5 ×10⁵ /M in the test on Nucleic Acid [4] and 0.24 ×10⁵ /M in the test on Nucleic Acid [5].

Turning to `CN1CCN(CCNC(=O)c2c[nH]c3c(ccc4ccccc43)c2=O)CC1`, the ΔTm with Nucleic Acid [1] is 3.69 °C. Besides, the Tm in the test on Nucleic Acid [2] was 54.9 °C. For the same molecule, the Ratio in the test with Nucleic Acid [3] turned out to be 0.37. Moreover, the values for the K in the test with Nucleic Acid [6], in the test on Nucleic Acid [4] and in the test with Nucleic Acid [5] were 0.5 ×10⁵ /M, 0.19 ×10⁵ /M and 0.5 ×10⁵ /M, respectively.

As for `O=C(NCCN1CCCCC1)c1cc(=O)c2ccc3ccccc3c2[nH]1`, in the test with Nucleic Acid [1], the ΔTm came out at 1 °C. Moreover, the Tm in the test on Nucleic Acid [2] is 52.2 °C. For the same molecule, in the test on Nucleic Acid [3], the Ratio was determined as 0.05. Besides, the results for the K in the test on Nucleic Acid [4] and in the test with Nucleic Acid [5] were 0.05 ×10⁵ /M and 1.1 ×10⁵ /M, respectively.

With `CN(C)c1ccc(NC(=O)c2cc(=O)c3ccc4ccccc4c3[nH]2)cc1`, in the test on Nucleic Acid [1], the ΔTm turned out to be 0.41 °C. The Tm in the test with Nucleic Acid [2] was found to be 51.6 °C. Further, the Ratio in the test with Nucleic Acid [3] was 7.4. Further, the K with Nucleic Acid [6] amounted to 0.3 ×10⁵ /M; in the test on Nucleic Acid [4], 3.9 ×10⁵ /M; in the test with Nucleic Acid [5] it was 0.53 ×10⁵ /M.

On to `CN(C)c1ccc(NC(=O)c2c[nH]c3c(ccc4ccccc43)c2=O)cc1`, for which the ΔTm in the test on Nucleic Acid [1] is 0.19 °C. Also, in the test on Nucleic Acid [2], the Tm came to 51.4 °C. The Ratio in the test on Nucleic Acid [3] amounted to 0.71. Besides, the K in the test on Nucleic Acid [4] came to 0.53 ×10⁵ /M; in the test with Nucleic Acid [5] it was 0.74 ×10⁵ /M.

Take `O=C(Nc1ccccc1)c1c[nH]c2c(ccc3ccccc32)c1=O`: the ΔTm with Nucleic Acid [1] turned out to be 1.05 °C. For the same molecule, the Tm in the test on Nucleic Acid [2] came out at 52.3 °C. For the same molecule, the Ratio in the test with Nucleic Acid [3] was 0.22. Further, the K in the test on Nucleic Acid [4] is 1.4 ×10⁵ /M; in the test with Nucleic Acid [5], 6 ×10⁵ /M.

With `O=C(NCCN1CCCC1)c1cc(=O)c2ccc3ccccc3c2[nH]1`, the shift in melting temperature (ΔTm) in the test on Nucleic Acid [1] is 1.35 °C. The Tm with Nucleic Acid [2] was 52.6 °C. In addition, the Ratio with Nucleic Acid [3] is 0.55. Further, the K in the test on Nucleic Acid [4] worked out at 0.23 ×10⁵ /M; in the test on Nucleic Acid [5] it was 0.41 ×10⁵ /M.

For `O=C(Nc1ccncc1)c1c[nH]c2c(ccc3ccccc32)c1=O`, in the test on Nucleic Acid [1], the ΔTm came out at 5.29 °C. For the same molecule, in the test on Nucleic Acid [2], the Tm stood at 56.5 °C. In the test with Nucleic Acid [3], the Ratio was determined as 0.51. In addition, the K worked out at 1.4 ×10⁵ /M in the test on Nucleic Acid [4] and 2.5 ×10⁵ /M with Nucleic Acid [5].

Consider `O=C(Nc1ccncc1)c1cc(=O)c2ccc3ccccc3c2[nH]1`, for which, in the test with Nucleic Acid [1], the thermal shift (ΔTm) is 0.69 °C. For the same molecule, the Tm with Nucleic Acid [2] came out at 51.9 °C. The Ratio in the test with Nucleic Acid [3] turned out to be 0.84. In addition, the K in the test on Nucleic Acid [4] was 0.42 ×10⁵ /M; in the test with Nucleic Acid [5], 0.5 ×10⁵ /M.

For `O=C(NCCN1CCCC1)c1c[nH]c2c(ccc3ccccc32)c1=O`, the ΔTm with Nucleic Acid [1] was found to be 4.36 °C. Besides, the Tm in the test on Nucleic Acid [2] was 56 °C. The Ratio in the test on Nucleic Acid [3] worked out at 2.5. For the same molecule, the K came out at 0.4 ×10⁵ /M in the test on Nucleic Acid [6], 0.53 ×10⁵ /M in the test on Nucleic Acid [4] and 0.21 ×10⁵ /M in the test with Nucleic Acid [5].

In turn, `CN(C)CCCNC(=O)c1cc2[nH]c3c(cnc4ccc([N+](=O)[O-])cc43)c(=O)c2n1C` returned a Kapp with Nucleic Acid [7] of 2.7 ×10⁴ /M.

`O=C(NCCN1CCNCC1)c1c[nH]c2c(ccc3ccccc32)c1=O`: in the test on Nucleic Acid [1], the thermal shift (ΔTm) turned out to be 1.19 °C. Also, in the test on Nucleic Acid [2], the Tm worked out at 52.4 °C. For the same molecule, in the test with Nucleic Acid [3], the Ratio was 0.4. Moreover, the K in the test with Nucleic Acid [4] was found to be 0.3 ×10⁵ /M; with Nucleic Acid [5], 0.75 ×10⁵ /M.

For the origin of these results see ChEMBL document CHEMBL1153326, “Benzo(h)quinoline derivatives as G-quadruplex binding agents” (Bioorg Med Chem Lett, 2009).
